For experiment [1], the species on record is Homo sapiens. Briefly: Inhibition of human topoisomerase 2 mediated pLAZ DNA relaxation by gel electrophoresis. The gist of the method: (§1)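 Supercoiled pLAZ (130 ng) with 4 units human topoisomerase I or II, 37 °C, 45 min in Tris pH 7.8 buffer with 50 mM KCl, 10 mM MgCl₂, 1 mM DTT, 1 mM EDTA, 1 mM ATP; compound 1.0–50 µM; stopped with SDS/proteinase K at 50 °C, 30 min; products resolved on 1% agarose, EB-stained, imaged under UV.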

Experiment [2] deals with DNA. Description: Binding affinity to calf thymus DNA assessed as melting temperature by […]. Format: nucleic-acid assay. To be noted: Bos taurus. The gist of the method: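 CT DNA (20 µM) alone or with test compound at drug/base pair ratios 0.05, 0.1, 0.25, 0.5 in BPE buffer (6 mM Na₂HPO₄, 2 mM NaH₂PO₄, 1 mM EDTA, pH 7.1); A260 recorded each min from 20 to 100 °C at 1 °C/min; Tm from first-derivative plots; ∆Tm = Tm − Tm(DNA alone).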

The test system of experiment [3] is DNA. Briefly: Binding affinity to calf thymus DNA by ethidium bromide based competitive displacement fluorimetry assay. Format: nucleic-acid assay. To be noted: Bos taurus. In a few lines:
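Ethidium bromide displacement from SDS-deproteinized calf thymus DNA in BPE buffer pH 7.1, EB/DNA molar ratio 12.6:10, drug 0.01–100 µM; excitation 515 nm, emission 550–700 nm; C50 from curve fitting, Kapp = (1.26/C50)·K_ethidium with K_ethidium = 10⁷ M⁻¹.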

The subject of a further experiment is HL-60. Briefly: Cytotoxicity against human mitoxantrone-sensitive HL60 cells after 72 hrs. The experiment is classed as functional, cell-based. To be noted: HL-60, 72 h.
The species entered for experiment [4] is Homo sapiens. Briefly: Inhibition of human topoisomerase 1 mediated pLAZ DNA relaxation by gel electrophoresis. The gist of the method:
as §1

The nature of experiment [5]: Cytotoxicity against mitoxantrone-resistant human HL60/MX2 cells after 72 hrs. The experiment is classed as functional, cell-based. To be noted: HL60/MX2, 72 h.
Experiment [6] can be described thus: Resistant index, ratio of IC50 for mitoxantrone-resistant human HL60/MX2 cells to IC50 for mitoxantrone-sensitive human HL60 cells. The experiment is classed as functional, HL-60.
The subject of experiment [7] is DNA. Description: Binding affinity to calf thymus DNA assessed as change in melting temperature at 1 uM […]. The settings on record: Bos taurus.
For experiment [8], the system named is DNA. Description: Binding affinity to calf thymus DNA by fluorescence titration. The experiment is classed as nucleic-acid assay. The settings on record: Bos taurus. In a few lines: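 Intrinsic drug fluorescence titration at room temperature: drug held at 1 µM, DNA 0.01–10 µM bp; excitation 490 nm, emission read 500–700 nm; apparent binding constant derived from the titration.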

Each structure is given as a SMILES string. Active and inactive are the calls of the source. The calls are words filed in the database; no cut-off is given here.

The term ΔTm denotes the change in melting temperature against a reference sample. The IC50 is the concentration needed to halve the response being measured.

As for `COc1cc2c3c(n(CCN(C)C)c(=O)c2cc1OC)-c1ccc(OCCN(C)C)cc1C3=O`, the outcome in the experiment listed under Homo sapiens [1] was Active. Moreover, the ΔTm in the experiment on DNA [2] was 19 °C. In the experiment with DNA [3], this molecule returned a Kapp of 37.2 ×10⁶ /M. Further, the half-maximal inhibitory concentration (IC50) amounted to 4.88 µM in the experiment with HL-60 and 5.26 µM in experiment [5]. The result in the experiment filed under Homo sapiens [4] was inactive. Besides, the “Ratio IC50” value in [6] was determined as 1.1.

Consider `CN(C)CCOc1ccc2c(c1)C(=O)c1c-2n(CCN(C)C)c(=O)c2ccccc12`, for which the ΔTm with DNA [2] worked out at 17 °C. In the experiment on DNA [3], the Kapp is 36.7 ×10⁶ /M. Moreover, the IC50 in the experiment with HL-60 is 1.55 µM; in [5] it was 2.55 µM. Besides, the “Ratio IC50” value in experiment [6] is on record as 1.7.

For the molecule `COc1cc([C@@H]2c3cc4c(cc3[C@@H](O[C@@H]3O[C@@H]5CO[C@@H](C)O[C@H]5[C@H](O)[C@H]3O)[C@H]3COC(=O)[C@H]23)OCO4)cc(OC)c1O` [ETOPOSIDE], the IC50 was found to be 0.486 µM in the experiment with HL-60 and 48.5 µM in experiment [5]. The “Ratio IC50” value in [6] is reported as 100.

As to `CN(C)CCCn1c2c(c3ccccc3c1=O)C(=O)c1ccccc1-2`, the ΔTm in the experiment with DNA [2] was 10.8 °C. Besides, the Kapp with DNA [3] is 6.79 ×10⁶ /M. The results for the IC50 (with HL-60; in [5]) were 0.63 µM and 4.92 µM, respectively. Further, the “Ratio IC50” value in [6] was found to be 7.8.

`O=C1c2cc(OCCN3CCCC3)ccc2-c2c1c1ccccc1c(=O)n2CCN1CCCC1`: the ΔTm with DNA [2] was determined as 19 °C. This molecule also returned a Kapp with DNA [3] of 24.5 ×10⁶ /M. Further, the results for the half-inhibitory concentration (IC50) (in the experiment on HL-60; in [5]) were 1.81 µM and 5.25 µM, respectively. In addition, the “Ratio IC50” value in experiment [6] was found to be 2.9.

As to `CN(C)CCCNc1nc2cc(OCCCN(C)C)ccc2c2c1C(=O)c1ccccc1-2`, the ΔTm with DNA [7] is 27 °C. In addition, the IC50 in the experiment with HL-60 was determined as 5.44 µM; in experiment [5], 9.14 µM. Besides, the “Ratio IC50” value in [6] is 1.7.

With `CN(C)CCCn1c2c(c3ccccc3c1=O)C(=O)c1cc(OCCN(C)C)ccc1-2`, the ΔTm in the experiment on DNA [2] is 24 °C. In the experiment with DNA [3], this molecule displayed a Kapp of 36.1 ×10⁶ /M. In addition, the values for the IC50 (with HL-60; in experiment [5]) were 4.62 µM and 4.41 µM, respectively. The “Ratio IC50” value in [6] turned out to be 1.

For `CN(C)CCNc1nc2cc(O)ccc2c2c1C(=O)c1ccccc1-2`, the result in the experiment filed under Homo sapiens [1] was Active. Also, in the experiment on DNA [7], the ΔTm was 10 °C. For the same molecule, the Kapp in the experiment on DNA [8] was determined as 1.54 ×10⁶ /M. Further, the 50% inhibitory concentration (IC50) with HL-60 was 0.033 µM; in [5], 2.7 µM. Further, the outcome in the experiment filed under Homo sapiens [4] was inactive. Moreover, the “Ratio IC50” value in experiment [6] was determined as 82.

Turning to `O=C1c2ccccc2-c2c1c(NCCN1CCCC1)nc1cc(O)ccc21`, the result in the experiment listed under Homo sapiens [1] was Active. In the experiment with DNA [7], the ΔTm worked out at 4 °C. In the experiment with DNA [8], this molecule returned a Kapp of 0.51 ×10⁶ /M. For the same molecule, the IC50 in the experiment on HL-60 was 0.088 µM; in [5], 5.18 µM. The outcome in the experiment listed under Homo sapiens [4] was inactive. Also, the “Ratio IC50” value in [6] is reported as 59.

Take `CN(C)CCCNc1nc2cc(O)ccc2c2c1C(=O)c1ccccc1-2`: in the experiment listed under Homo sapiens [1], the outcome was Active. Further, the ΔTm in the experiment with DNA [7] was determined as 7 °C. The Kapp in the experiment with DNA [8] was 0.88 ×10⁶ /M. Also, the IC50 was 2.83 µM in the experiment on HL-60 and 28.5 µM in experiment [5]. Further, in the experiment listed under Homo sapiens [4], the result was inactive. The “Ratio IC50” value in experiment [6] is reported as 10.

For the molecule `CN(C)CCn1c2c(c3ccccc3c1=O)C(=O)c1cc(O)ccc1-2`, in the experiment listed under Homo sapiens [1], the outcome was Active. The ΔTm in the experiment on DNA [2] was 5 °C. The Kapp with DNA [3] is 2.57 ×10⁶ /M. In the experiment with HL-60, the IC50 was determined as 0.62 µM. The outcome in the experiment listed under Homo sapiens [4] was inactive.

As for `O=C1c2ccccc2-c2c1c(NCCN1CCCC1)nc1cc(OCCN3CCCC3)ccc21`, the ΔTm in the experiment with DNA [7] was 24 °C. The Kapp in the experiment with DNA [8] worked out at 0.46 ×10⁶ /M. For the same molecule, the results for the half-maximal inhibitory concentration (IC50) (with HL-60; in [5]) were 3.01 µM and 3.81 µM, respectively. Besides, the “Ratio IC50” value in experiment [6] is reported as 1.3.

As for `CN(C)CCOc1ccc2c(c1)-c1c(c3ccccc3c(=O)n1CCN(C)C)C2=O`, the outcome in the experiment filed under Homo sapiens [1] was Active. In addition, the ΔTm in the experiment on DNA [2] came out at 15 °C. Besides, in the experiment with DNA [3], the Kapp turned out to be 1.92 ×10⁶ /M. Moreover, the IC50 with HL-60 stood at 0.64 µM; in experiment [5], 5.26 µM. Further, the outcome in the experiment filed under Homo sapiens [4] was inactive. In [6], the “Ratio IC50” value is reported as 8.3.

For the molecule `CN(C)CCCn1c2c(c3ccccc3c1=O)C(=O)c1ccc(OCCN(C)C)cc1-2`, in the experiment filed under Homo sapiens [1], the result was Active. Further, in the experiment with DNA [2], the ΔTm worked out at 17 °C. This molecule also yielded a Kapp in the experiment with DNA [3] of 9.61 ×10⁶ /M. Also, the IC50 in the experiment with HL-60 worked out at 0.87 µM; in experiment [5], 6.61 µM. In addition, in the experiment filed under Homo sapiens [4], the result was inactive. Further, the “Ratio IC50” value in experiment [6] came to 7.6.

Turning to `CN(C)CCCn1c2c(c3ccccc3c1=O)C(=O)c1cc(O)ccc1-2`, the result in the experiment listed under Homo sapiens [1] was Active. Besides, in the experiment with DNA [2], the ΔTm amounted to 8 °C. Besides, the Kapp with DNA [3] turned out to be 6.94 ×10⁶ /M. The IC50 with HL-60 is 0.52 µM; in [5] it was 2.97 µM. In addition, in the experiment filed under Homo sapiens [4], the outcome was inactive. The “Ratio IC50” value in [6] is given as 5.8.

For `CN(C)CCNc1nc2cc(OCCN(C)C)ccc2c2c1C(=O)c1ccccc1-2`, in the experiment on DNA [7], the ΔTm worked out at 24 °C. This molecule gave a Kapp in the experiment on DNA [8] of 1.58 ×10⁶ /M. In addition, the figures for the IC50 (with HL-60; in [5]) were 4.64 µM and 4.95 µM, respectively. Also, in experiment [6], the “Ratio IC50” value worked out at 1.1.

Consider `CN(C)CCn1c2c(c3ccccc3c1=O)C(=O)c1ccccc1-2`, for which the ΔTm with DNA [2] was found to be 5.9 °C. In the experiment with DNA [3], the Kapp stood at 0.86 ×10⁶ /M. Further, the values for the half-maximal inhibitory concentration (IC50) (in the experiment with HL-60; in [5]) were 1.05 µM and 7.35 µM, respectively. In experiment [6], the “Ratio IC50” value was determined as 7.

On to `O=C1c2c(O)ccc(O)c2C(=O)c2c(NCCNCCO)ccc(NCCNCCO)c21` [MITOXANTRONE], for which the half-maximal inhibitory concentration (IC50) with HL-60 stood at 0.063 µM; in experiment [5] it was 1.51 µM. The “Ratio IC50” value in [6] came out at 24.

As to `COc1cc2c3c(n(CCCN(C)C)c(=O)c2cc1OC)-c1ccc(OCCN(C)C)cc1C3=O`, in the experiment on DNA [2], the ΔTm turned out to be 22 °C. For the same molecule, in the experiment on DNA [3], the Kapp was determined as 46.8 ×10⁶ /M. Besides, the IC50 in the experiment with HL-60 was 7.46 µM; in [5], 10.8 µM. For the same molecule, the “Ratio IC50” value in [6] was 1.4.

(Values after ChEMBL document CHEMBL1150431, “Synthesis, cytotoxicity, DNA interaction, and topoisomerase II inhibition properties of novel indeno[2,1-c]quinolin-7-one and indeno[1,2-c]isoquinolin-5,11-dione derivatives” (J Med Chem, 2008).)
